Screens as filed in PubChem.
SIAE inh = blocks human sialic acid acetylesterase; AID 1053197; SIAE FP-Rh probe binding, fluorescence polarization; Q9HAT2; hit rate 0.69% among 370,000; inhibition, % at 9.66 µM;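 active = inhibition above a cutoff: mean of compounds within the control limits plus 3 SD of those, cut at about 17% in these data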;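 note: 0% = plate median of compound wells and 100% = probe without SIAE protein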
rCAG binder = binds r(CAG) RNA repeats; hit rate 1.3% among 370,000; r(CAG) RNA repeat, TO-PRO-1 dye displacement fluorescence; inhibition, % at 3 µM;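 active = inhibition above the plate cutoff, the mean of all test compounds on that plate plus 3 SD, cut at about 35% in these data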;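 note: 0% = DMSO alone and 100% = 100 µM mitoxantrone as full dye displacement; higher means more dye released from RNA so lower well fluorescence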
TCR-CD3 inh = inhibitors of human TCR-CD3 interaction | TAMRA-labeled TCR probe fluorescence, biochemical | inhibition, % at 9.4 µM | hit rate 0.37% among 360,000 | AID 651800; in the data active = inhibition above about 19%;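 note: recombinant mutant TCR 2C K166C tagged with TAMRA read by polarization; 0% = receptor in buffer alone and 100% = receptor with positive control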
ABHD4 inh = inhibitors of mouse ABHD4; Q8VD66; purified mABHD4, FP-Rh probe fluorescence polarization; inhibition, % at 8.92 µM; hit rate 0.54% among 370,000;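 active = inhibition exceeding the mean over every tested compound plus 3 SD, cut at about 30% in these data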;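 note: 0% = plate median of compound wells and 100% = S159A mutant with DMSO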
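Assay system: mouse ABHD4 enzyme, wild type / Also added: fluorescent activity-based probe FP-Rh / Doses: single nominal dose of 8.92 µM, 0.89% DMSO final / Timing: 45 min compound pre-incubation plus 60 min probe step, 25 °C / Signal: FP readout, ex 525 nm / em 598 nm / Control set: S159A mutant/DMSO as 100%, compound-well median as 0%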
PRMT1 inh = inhibitors of human PRMT1; Q99873; recombinant PRMT1, activity-based probe fluorescence polarization; inhibition, % at 2.79 µM; hit rate 1.3% among 370,000;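 active = inhibition above about 21% made by adding two undisclosed values, limit read from the data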
Target sequence (Q99873 whole entry, looked up): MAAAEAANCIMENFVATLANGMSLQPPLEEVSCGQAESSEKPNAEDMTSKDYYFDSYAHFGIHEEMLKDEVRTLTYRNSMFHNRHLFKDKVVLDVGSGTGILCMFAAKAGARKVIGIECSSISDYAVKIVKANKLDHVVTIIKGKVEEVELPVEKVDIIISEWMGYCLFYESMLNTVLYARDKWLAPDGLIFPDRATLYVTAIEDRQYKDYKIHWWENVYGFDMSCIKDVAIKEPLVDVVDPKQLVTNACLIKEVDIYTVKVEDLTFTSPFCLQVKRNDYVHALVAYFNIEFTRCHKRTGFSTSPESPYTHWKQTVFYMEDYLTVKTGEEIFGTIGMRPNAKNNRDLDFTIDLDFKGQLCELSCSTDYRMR
PRMT1 confirm = PRMT1 (human) inhibition, FP confirmation; shares compounds with PRMT1 inh; recombinant His-PRMT1, activity-based probe fluorescence polarization; inhibition, % at 2.79 µM; hit rate 42% among 3,300; AID 687036;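 active = mean inhibition across replicates above the hit cutoff derived for the earlier primary screen, cut at about 22% in these data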
Starred values were filed as active, the others as inactive; · = not tested or not shown. Shown are actives, neighbours in structure and some others; about 3.3% of the full set was active somewhere.

SMILES	SIAE inh	rCAG binder	TCR-CD3 inh	ABHD4 inh	PRMT1 inh	PRMT1 confirm
C#CCN1CC(N(C)CCOC(=O)c2cccs2)CS1(=O)=O (stereo unspecified)	4	-2	·	1	-10	·
O=C(O)CN1C(=O)/C(=C\c2cccc(OC(=O)c3ccco3)c2)SC1=S	-6	28	3	3	-2	·
O=C(Nc1sc2c(c1-c1nc3ccccc3s1)CCNC2)C(F)(F)F	0	·	·	11	41*	10
C=CCN(Cc1ccccc1)C(C#CC(=C)C)Cc1ccccc1 (stereo unspecified)	5	1	·	-2	-2	·
COc1ccc(NC(=O)CSc2ncnc3scc(-c4ccc(C)cc4)c23)cc1OC	2	9	·	1	-1	·
CC(C)NC(=O)c1sc2nc3c(c(-c4cccs4)c2c1N)CN(C)CC3	-2	12	10	7	39*	8
O=C(NCc1ccco1)c1noc2c1CCCC2	0	-2	-1	4	1	·
O=C(NC1=C(Nc2ccc(Cl)cc2)C(=O)c2ccccc2C1=O)c1ccccc1	-11	1	-6	16	0	·
Cc1ccc(N/C=C2/Sc3ccccc3NC2=O)cc1	2	7	-5	-3	31*	10
CC(=O)OCC1=C(C(=O)O)N2C(=O)C(NC(=O)c3ccc(COc4ccc(Cl)cc4)o3)C2SC1 (stereo unspecified)	-8	20	3	1	36*	12
Cc1ccc(S(=O)(=O)/N=C2/NC(=O)/C(=C/c3ccncc3)S2)cc1	2	4	2	-2	-1	·
CC(O)C(=O)N/N=C/c1cccc2ccccc12 (stereo unspecified)	0	6	-3	1	0	·
COC(=O)[C@@]1(Cc2ccccc2)[C@H]2C(=O)N(C)C(=O)[C@H]2[C@H]2CN=C(SCC(=O)c3ccccc3)N21	-1	3	3	1	45*	33*
Cc1ccc(N2C(=O)C3C4C=CC(CNC(=S)N5CCN(c6cccc(C)c6)C(C)C5)(O4)C3C2=O)cc1 (stereo unspecified)	3	4	5	1	37*	32*
O=C(N[C@H](Cc1ccccc1)C(=O)NCc1ccccn1)[C@H]1O[C@@H](n2ccc(=O)[nH]c2=O)[C@H](O)[C@@H]1O	-3	0	-1	-1	-1	·
O=c1c2ccccc2sn1-c1ccccc1F	9	1	1	4	89*	96*
O=[N+]([O-])c1cccc2[nH]c(CNc3nc(N4CCOCC4)nc4c3ncn4-c3ccsc3)nc12	-2	·	·	11	-4	·
Nn1c(SCC(=O)Nc2ccccc2-c2ccccc2)nnc1-c1n[nH]c2c1CCC2	1	1	·	4	-2	·
S=C1NC2=C(CCCC2=C2SCCCS2)C(c2ccccc2)N1 (stereo unspecified)	-23	24	-6	-15	35*	4
CCC[n+]1c(C)sc2c(OC)ccc(OC)c21	6	-5	5	3	40*	17
CCCC[n+]1c(C)sc2cc(OC)ccc21	4	-4	1	4	30*	6
CCOC(=O)CC1=NN(c2ccccc2)C(=O)/C1=C\c1ccc(N(C)C)cc1	0	5	1	1	1	·
COc1cc(C2NC(=S)NC3=C2CCc2ccccc23)cc(OC)c1OC (stereo unspecified)	-4	-1	7	2	10	·
COc1ccc(C2C(C(=O)c3ccco3)=C(O)C(=O)N2c2nnc(C)s2)cc1 (stereo unspecified)	1	-8	-8	8	13	·
CC(=Nc1ccccc1O)c1sc2ccccc2c1O	5	4	-3	16	34*	25*
SMILES	SIAE inh	rCAG binder	TCR-CD3 inh	ABHD4 inh	PRMT1 inh	PRMT1 confirm
C[C@@H]1ON(C)[C@H]2C[C@H]3c4[nH]c5c(-c6ccccc6F)cccc5c4CCN3C[C@@H]12	6	3	·	9	1	·
O=C(NC(=S)NC1CCSC1=O)c1ccccc1 (stereo unspecified)	4	12	3	0	30*	9
CCOC(=S)SCc1cn2ccc(C)cc2n1	11	0	4	-2	42*	26*
COc1ccc(N2CSC3=C(C#N)C(c4cc(OC)c(OC)cc4OC)CC(=O)N3C2)c(OC)c1 (stereo unspecified)	6	23	-5	22	39*	63*
CCN1CCCCC(NC(=O)c2ccc(C)cc2)C1=O (stereo unspecified)	-7	2	·	-10	-10	·
Cc1ccc(S(=O)(=O)Nc2nc3ccc(S(C)(=O)=O)cc3s2)cc1	-5	15	1	1	6	·
CNC(=O)/C=C1\NC(C)(C)Cc2ccccc21	0	-1	5	-15	41*	55*
CNC[C@H]1OCc2cnnn2CCCC(=O)N([C@@H](C)CO)C[C@@H]1C	4	-3	-4	-4	-1	·
COc1ccc2c3c(cccc13)C(=O)N(O)C2=O	5	-1	-3	9	1	·
Cc1cc(C)c(N2C(=O)CC(Sc3ccccc3N)C2=O)c(C)c1 (stereo unspecified)	5	2	2	-2	34*	19
O=C(O)CN1C(=O)C2C3CCC(C3)C2C1=O (stereo unspecified)	-5	1	-10	1	-3	·
CC(=O)c1sc(C(C)(C)C)cc1NC(=O)CCC(=O)O	-2	-1	2	7	4	·
CCN(Cc1ccccc1)S(=O)(=O)c1cc(C(=O)NC2CCCCCC2)ccc1OC	-8	0	1	-1	-3	·
[S-]c1nnc(-c2ccc(Br)cc2)n1-c1ccccc1.[Zn+2]	-4	1	5	5	3	·
C[C@H]1[C@@H](OC(=O)NCc2cccnc2)CC[C@@]23CCCN2C(=O)CCC[C@@H]13	4	·	·	0	-1	·
CCCOc1ccc(C2C(C(=O)c3cc4ccccc4o3)=C(O)C(=O)N2c2cc(C)on2)cc1 (stereo unspecified)	0	31	-6	3	4	·
O=C1/C(=C/c2ccco2)SC(=S)N1C1CCS(=O)(=O)C1 (stereo unspecified)	17	19	1	23	36*	6
CC(C(=O)O)N1C(=O)C2C3CC(C2C1=O)C1C(c2ccccc2)c2sc(=O)[nH]c2SC31 (stereo unspecified)	5	16	12	3	29*	21*
COC(=O)[C@]12C=CCN1[C@H](c1ccc(OC)c(OC)c1)c1c(c3ccccc3n1S(=O)(=O)c1ccc(C)cc1)C2	-4	12	·	-20	3	·
O=C(CSc1nnc(SCc2cccc3ccccc23)s1)c1ccc(F)cc1	-5	8	·	-4	-1	·
CCN(C(=O)C(C)N1C(=O)/C(=C/c2ccco2)SC1=S)C1CCS(=O)(=O)C1 (stereo unspecified)	2	33	2	21	26*	6
O=C(NCc1cccnc1)c1ccc2c(c1)N(Cc1ccccc1)CCS2	2	5	1	3	29*	7
CCOC(=O)c1sc(N)c(C(=O)Nc2ccccc2OC)c1C	2	3	-2	0	26*	7
